{
  "source": "ChEMBL document CHEMBL1255376",
  "about": "“Comparative surveillance study of telavancin activity against recently collected gram-positive clinical isolates from across the United States” (2008)",
  "assay_type_in_all_cases": "functional",
  "key": {"Enterococcus faecalis [1]": {"test_system": "Enterococcus faecalis", "assay": "Antibacterial activity against vancomycin- and teichoplanin-nonsusceptible Enterococcus faecalis clinical isolate by broth microdilution method", "outline": "(§1)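 MICs by CLSI broth microdilution in frozen trays pre-loaded with serial dilutions of each agent. Quality-control strains run in parallel: E. faecalis ATCC 29212 and ATCC 51299, S. aureus ATCC 29213, S. pneumoniae ATCC 49619. Comparator susceptibility categories follow CLSI breakpoints. Methicillin resistance in staphylococci assigned from the oxacillin MIC.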"}, "Enterococcus faecalis [2]": {"test_system": "Enterococcus faecalis", "assay": "Antibacterial activity against vancomycin-resistant and teichoplanin-susceptible Enterococcus faecalis clinical isolate by broth microdilution method", "outline": "as §1"}, "Enterococcus faecium [3]": {"test_system": "Enterococcus faecium", "assay": "Antibacterial activity against vancomycin- and teichoplanin-nonsusceptible Enterococcus faecium clinical isolate by broth microdilution method", "outline": "as §1"}, "Enterococcus faecalis [4]": {"test_system": "Enterococcus faecalis", "assay": "Antibacterial activity against vancomycin-susceptible Enterococcus faecalis clinical isolate by broth microdilution method", "outline": "as §1"}, "Enterococcus faecium [5]": {"test_system": "Enterococcus faecium", "assay": "Antibacterial activity against vancomycin-resistant and teichoplanin-susceptible Enterococcus faecium clinical isolate by broth microdilution method", "outline": "as §1"}, "Enterococcus faecium [6]": {"test_system": "Enterococcus faecium", "assay": "Antibacterial activity against vancomycin-susceptible Enterococcus faecium clinical isolate by broth microdilution method", "outline": "(§2)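 MIC by CLSI broth microdilution in frozen microtiter trays holding serial dilutions of each agent, prepared from standard laboratory powders. E. faecalis ATCC 29212 and ATCC 51299, S. aureus ATCC 29213 and S. pneumoniae ATCC 49619 run in parallel as quality-control strains. Comparator susceptibility interpreted with CLSI breakpoints.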"}, "[7]": {"assay": "Antibacterial activity against Streptococcus sp. Group G clinical isolate by broth microdilution method", "outline": "as §2"}, "Streptococcus sanguinis": {"test_system": "Streptococcus sanguinis", "assay": "Antibacterial activity against Streptococcus sanguinis clinical isolate by broth microdilution method", "outline": "as §2"}, "Streptococcus agalactiae": {"test_system": "Streptococcus agalactiae", "assay": "Antibacterial activity against Streptococcus agalactiae clinical isolate by broth microdilution method", "outline": "as §2"}, "Streptococcus pneumoniae [8]": {"test_system": "Streptococcus pneumoniae", "assay": "Antibacterial activity against penicillin resistant Streptococcus pneumoniae clinical isolate by broth microdilution method", "outline": "as §1"}, "Streptococcus oralis": {"test_system": "Streptococcus oralis", "assay": "Antibacterial activity against Streptococcus oralis clinical isolate by broth microdilution method", "outline": "as §2"}, "[9]": {"assay": "Antibacterial activity against Streptococcus sp. Group C clinical isolate by broth microdilution method", "outline": "as §2"}, "[10]": {"test_system": "Streptococcus intermedius", "assay": "Antibacterial activity against Streptococcus intermedius clinical isolate by broth microdilution method", "outline": "as §2"}, "Streptococcus pneumoniae [11]": {"test_system": "Streptococcus pneumoniae", "assay": "Antibacterial activity against penicillin intermediate Streptococcus pneumoniae clinical isolate by broth microdilution method", "outline": "as §1"}, "Streptococcus mitis": {"test_system": "Streptococcus mitis", "assay": "Antibacterial activity against Streptococcus mitis clinical isolate by broth microdilution method", "outline": "as §2"}, "[12]": {"test_system": "Streptococcus constellatus", "assay": "Antibacterial activity against Streptococcus constellatus clinical isolate by broth microdilution method", "outline": "as §2"}, "Streptococcus sp. [13]": {"test_system": "Streptococcus sp.", "assay": "Antibacterial activity against Streptococcus sp. Group F clinical isolate by broth microdilution method", "outline": "(§3)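 MIC by CLSI broth microdilution in frozen microtiter trays holding serial dilutions of each agent, prepared from standard laboratory powders. Comparator susceptibility interpreted with CLSI breakpoints.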"}, "Streptococcus pyogenes": {"test_system": "Streptococcus pyogenes", "assay": "Antibacterial activity against Streptococcus pyogenes clinical isolate by broth microdilution method", "outline": "as §2"}, "Streptococcus equinus": {"test_system": "Streptococcus equinus", "assay": "Antibacterial activity against Streptococcus bovis clinical isolate by broth microdilution method", "outline": "as §2"}, "Streptococcus sp. [14]": {"test_system": "Streptococcus sp.", "assay": "Antibacterial activity against Streptococcus sp. clinical isolate by broth microdilution method", "outline": "as §3"}, "Streptococcus pneumoniae [15]": {"test_system": "Streptococcus pneumoniae", "assay": "Antibacterial activity against penicillin susceptible Streptococcus pneumoniae clinical isolate by broth microdilution method", "outline": "as §1"}},
  "data": [
    {"smiles": "CC1(C)S[C@@H]2[C@H](NC(=O)[C@H](N)c3ccccc3)C(=O)N2[C@H]1C(=O)O", "note": "[AMPICILLIN]", "values": [
      {"measurement": "MIC50", "setting": "Enterococcus faecalis [1]", "value": 1, "unit": "µg/mL"},
      {"measurement": "MIC90", "setting": "Enterococcus faecalis [1]", "value": 2, "unit": "µg/mL"},
      {"measurement": "MIC", "setting": "Enterococcus faecalis [2]", "value": 0.5, "unit": "µg/mL"},
      {"measurement": "MIC50", "setting": "Enterococcus faecium [3]", "value": 128, "unit": "µg/mL"},
      {"measurement": "MIC90", "setting": "Enterococcus faecium [3]", "value": "> 128", "unit": "µg/mL"},
      {"measurement": "MIC50", "setting": "Enterococcus faecalis [4]", "value": 1, "unit": "µg/mL"},
      {"measurement": "MIC90", "setting": "Enterococcus faecalis [4]", "value": 1, "unit": "µg/mL"},
      {"measurement": "MIC50", "setting": "Enterococcus faecium [5]", "value": 128, "unit": "µg/mL"},
      {"measurement": "MIC50", "setting": "Enterococcus faecium [6]", "value": 128, "unit": "µg/mL"},
      {"measurement": "MIC90", "setting": "Enterococcus faecium [6]", "value": "> 128", "unit": "µg/mL"}
    ]},
    {"smiles": "C[C@H]1COc2c(N3CCN(C)CC3)c(F)cc3c(=O)c(C(=O)O)cn1c23.C[C@H]1COc2c(N3CCN(C)CC3)c(F)cc3c(=O)c(C(=O)O)cn1c23.O", "note": "[LEVOFLOXACIN]", "values": [
      {"measurement": "MIC50", "setting": "[7]", "value": 0.5, "unit": "µg/mL"},
      {"measurement": "MIC90", "setting": "[7]", "value": 0.5, "unit": "µg/mL"},
      {"measurement": "MIC50", "setting": "Streptococcus sanguinis", "value": 0.5, "unit": "µg/mL"},
      {"measurement": "MIC90", "setting": "Streptococcus sanguinis", "value": 1, "unit": "µg/mL"},
      {"measurement": "MIC50", "setting": "Streptococcus agalactiae", "value": 0.5, "unit": "µg/mL"},
      {"measurement": "MIC90", "setting": "Streptococcus agalactiae", "value": 1, "unit": "µg/mL"},
      {"measurement": "MIC50", "setting": "Streptococcus pneumoniae [8]", "value": 0.5, "unit": "µg/mL"},
      {"measurement": "MIC90", "setting": "Streptococcus pneumoniae [8]", "value": 1, "unit": "µg/mL"},
      {"measurement": "MIC50", "setting": "Streptococcus oralis", "value": 0.5, "unit": "µg/mL"},
      {"measurement": "MIC90", "setting": "Streptococcus oralis", "value": 1, "unit": "µg/mL"},
      {"measurement": "MIC50", "setting": "[9]", "value": 0.5, "unit": "µg/mL"},
      {"measurement": "MIC90", "setting": "[9]", "value": 0.5, "unit": "µg/mL"},
      {"measurement": "MIC50", "setting": "[10]", "value": 0.5, "unit": "µg/mL"},
      {"measurement": "MIC90", "setting": "[10]", "value": 1, "unit": "µg/mL"},
      {"measurement": "MIC50", "setting": "Streptococcus pneumoniae [11]", "value": 0.5, "unit": "µg/mL"},
      {"measurement": "MIC90", "setting": "Streptococcus pneumoniae [11]", "value": 1, "unit": "µg/mL"},
      {"measurement": "MIC50", "setting": "Streptococcus mitis", "value": 0.5, "unit": "µg/mL"},
      {"measurement": "MIC90", "setting": "Streptococcus mitis", "value": 1, "unit": "µg/mL"},
      {"measurement": "MIC50", "setting": "[12]", "value": 0.5, "unit": "µg/mL"},
      {"measurement": "MIC90", "setting": "[12]", "value": 1, "unit": "µg/mL"},
      {"measurement": "MIC50", "setting": "Streptococcus sp. [13]", "value": 0.5, "unit": "µg/mL"},
      {"measurement": "MIC90", "setting": "Streptococcus sp. [13]", "value": 0.5, "unit": "µg/mL"},
      {"measurement": "MIC50", "setting": "Streptococcus pyogenes", "value": 0.5, "unit": "µg/mL"},
      {"measurement": "MIC90", "setting": "Streptococcus pyogenes", "value": 1, "unit": "µg/mL"},
      {"measurement": "MIC50", "setting": "Streptococcus equinus", "value": 0.5, "unit": "µg/mL"},
      {"measurement": "MIC90", "setting": "Streptococcus equinus", "value": 1, "unit": "µg/mL"},
      {"measurement": "MIC50", "setting": "Streptococcus sp. [14]", "value": 0.5, "unit": "µg/mL"},
      {"measurement": "MIC90", "setting": "Streptococcus sp. [14]", "value": 1, "unit": "µg/mL"},
      {"measurement": "MIC50", "setting": "Streptococcus pneumoniae [15]", "value": 1, "unit": "µg/mL"},
      {"measurement": "MIC90", "setting": "Streptococcus pneumoniae [15]", "value": 1, "unit": "µg/mL"}
    ]}
  ]
}
